PMC8941156 (Heliyon, 2022)

Assays:
[1] = Single dose oral pharmacokinetic study of rubraxanthone in mice; type: in vivo; details: mouse, plasma, 700 mg/kg
Method in brief: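 Mice (7–8 weeks, 20 ± 5 g) were given a fresh suspension in virgin coconut oil orally. Under isoflurane, mandibular-vein blood was taken from six mice per time point over 0–24 h into lithium heparin, and plasma was stored at −80 °C. Plasma was extracted by acetonitrile precipitation with α-mangostin internal standard and read by UHPLC-DAD (0.128–5 µg/mL calibration). Non-compartmental analysis used trapezoidal AUC and Ke from log-linear regression of the last four points (3–5.5 h), reported as mean ± SD.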

[2] = Stability of rubraxanthone in mice plasma; type: in vitro ADME; details: for freeze–thaw stability, % diff: mice plasma, three freeze–thaw rounds
Method in brief: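 Blank mouse plasma was spiked at medium and high QC levels, extracted by acetonitrile precipitation with α-mangostin internal standard, and quantified by UHPLC-DAD at 243 nm. For freeze–thaw, four replicate samples per level went through three cycles. Post-preparative and plasma stability came from eight replicates per level. Results are given as % difference.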

- CL/F [1]: 18.7 mL/min/kg
- Tmax [1]: 1.5 ± 0.99 h
- half-life [1]: 6.72 ± 1.29 h
- k el [1]: 2.78e-05 s⁻¹
- freeze–thaw stability, % diff ([2]; HC sample (3.750 μg/mL)): 5.9%
- freeze–thaw stability, % diff ([2]; MC sample (2.067 μg/mL)): 0.49%
- post-preparative and plasma stability ([2]; plasma kept at ambient temperature for 24 h before or after extraction vs plasma kept at -20 °C, MC and HC samples): stable
Structure (SMILES): COc1c(O)cc2oc3cc(O)cc(O)c3c(=O)c2c1C/C=C(\C)CCC=C(C)C [rubraxanthone, 1,3,6,trihydroxy-8-geranyl-7-methoxy xanthone]
